Compound activity: PubChem BioAssay, several laboratories
RAM network inh – blocks the yeast RAM network; S. cerevisiae dse1pr::URA3 reporter, 5-FOA growth OD615, 2 d; analog-sensitive cbk1-as2 kinase mutant strain; inhibition, % at 50 µM; 190,000 tested, 1.8% active;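 active = inhibition above a set limit, 3 SD over mean compound inhibition, cut at about 8.4% in these data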;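 note: inhibition rescues growth on 5-FOA so higher OD means more RAM inhibition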
BB579 growth dn – chemicals that inhibit yeast BB579 growth in restrictive medium (lifespan-shortening candidates); 140,000 tested, 0.51% active; AID 804; S. cerevisiae BB579 growth, OD615, 48 h; inhibition, % at 10 µM;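 active = inhibition above a set limit, 3 SD over the mean compound inhibition, cut at about 44% in these data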
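test system = yeast BB579 (DeaD) | buffer or medium = restrictive CSMM-D medium | doses = single compound dose of 10 µM, 0.25% DMSO final | times = 4 h preincubation and 48 h exposure at 30 °C | technique = culture absorbance at 615 nm | benchmarks = amphotericin B 10 µg/mL, positive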
Insulin prom up – MIN6 insulin promoter up-regulation; MIN6 insulin promoter-GFP reporter, high-content imaging; stronger effect = higher value; z-score at 5 µM; 190,000 tested, 0.3% active; AID 1625;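 active = z-score above 3 at 5 µM with at least 500 cells counted in the well; inconclusive = wells under 500 cells, flagged as cytotoxic or low count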
Yeast lifespan up – yeast lifespan extension; S. cerevisiae growth with nicotinamide, OD615; deaD strain in restrictive glucose medium; inhibition of the nicotinamide effect, % at 10 µM; 130,000 tested, 0.68% active;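 active = inhibition above a set limit, placed 3 SD over the median of all compounds, cut at about 26% in these data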
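Assay system: engineered S. cerevisiae DeaD replicative-lifespan strain, galactose-grown log-phase cells; medium: restrictive CSMM-D dextrose medium; also added: nicotinamide, 1.5 mM, co-present with compound; schedule: 48 h compound exposure at 30 °C, humidified; detection: absorbance at 615 nm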
INS promoter inh – TRM-6 insulin promoter activity inhibition | TRM-6 cells, insulin promoter-eGFP reporter, imaging; reporter expression induced with tamoxifen | inhibition, % at 2 µM | 130,000 tested, 0.9% active | AID 1273;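 active = inhibition above the mean plus 3 SD, with well images judged a real hit on visual review, cut at about 60% in these data, passing the limit was not always enough; inconclusive = inhibition over the cutoff but images rejected on review; inactive = inhibition not above the cutoff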
Of the large screens only hits and unclear results are named; the others gave an inactive call. Rows were chosen to be rich in hits. Some 3.1% of all compounds tested hit in one or more screens of this group.

CNC(=S)N(Cc1cccs1)Cc1cc2cc(OC)ccc2[nH]c1=O	none
Cc1ccccc1/C=N/Nc1nc2ccccc2c(=O)n1O	none (no result: RAM network inh, BB579 growth dn, Yeast lifespan up, INS promoter inh)
N#Cc1c(SCC(N)=O)nsc1SCc1ccccc1Cl	none
O=C(c1ccco1)N(CCC(c1ccccc1)c1ccco1)Cc1ccccc1 (configuration not stated)	RAM network inh 11
O=C1CCCN2N=C(SCC(=O)N3CCCCC3)SC2=N1	none (no result: RAM network inh, BB579 growth dn, Yeast lifespan up, INS promoter inh)
O=C(CSc1nc2ccccc2s1)N/N=C/c1ccccc1C(=O)O	none (no result: RAM network inh, BB579 growth dn, Yeast lifespan up, INS promoter inh)
N=C1c2ccccc2CN1NC(=O)CC12CC3CC(CC(C3)C1)C2	none
CCN1CCN(c2cc(-c3ccccc3)nc3cc(-c4cccc(F)c4)nn23)CC1	Insulin prom up inconclusive (no result: Yeast lifespan up)
Cc1ccc(C(=O)C(O)C(c2ccc(C)cc2)N2CCCCC2)cc1 (configuration not stated)	none (no result: BB579 growth dn, Yeast lifespan up, INS promoter inh)
Cc1cc2cc3c(cc2nc1SCC(=O)N1c2ccccc2CC1C)OCO3 (configuration not stated)	none (no result: Yeast lifespan up)
COc1cccc(C(=O)CN2C(=O)C(C)(C)Oc3ccc(C(=O)N4CCCCCC4)cc32)c1	Insulin prom up 3.58
CCc1ccc(-c2csc(NC(=O)C3CCCO3)c2C(=O)OC(C)C)cc1 (configuration not stated)	RAM network inh 10 (no result: INS promoter inh)
Nc1cc(=O)[nH]c(=S)n1-c1cccc(C(F)(F)F)c1	INS promoter inh 60
COc1cccc(CNS(=O)(=O)c2ccc(S(=O)(=O)N3CCCC3)cc2)c1	none (no result: BB579 growth dn, Yeast lifespan up)
CSc1nc(-c2ccc(Cl)cc2Cl)[nH]c(=O)c1C#N	INS promoter inh 79
COc1ccc(NC(=S)N(Cc2cccnc2)Cc2cc3cc(OC)c(OC)cc3[nH]c2=O)cc1	RAM network inh 8.6 (no result: BB579 growth dn, Yeast lifespan up, INS promoter inh)
COc1ccc(/C=c2/sc3n(c2=O)C(c2ccccc2OC)C2=C(N=3)c3ccccc3CC2)cc1O (configuration not stated)	RAM network inh 9.5
O=C(N/N=C/c1ccncc1)c1nn(Cc2ccccc2)c(=O)c2ccccc12	none (no result: BB579 growth dn, Yeast lifespan up, INS promoter inh)
NC1=NC2(CCCCC2)N=C(Nc2ccc(Br)cc2)N1	none (no result: INS promoter inh)
C=CCn1c(O)c(C(CC)=NCCN2CCOCC2)c(=O)[nH]c1=O	Yeast lifespan up 37 (no result: INS promoter inh)
CCOC(=O)CNc1nc(C(C)(C)C)nc2c1nnn2Cc1ccccc1Cl	RAM network inh 10
O=C(COC(=O)CNS(=O)(=O)c1ccc(F)c(F)c1F)Nc1ccc(OC(F)F)cc1	none
CCOc1ccsc1C(=O)O	none (no result: RAM network inh, BB579 growth dn, Yeast lifespan up, INS promoter inh)
COc1cc(C=O)ccc1OC(=O)c1ccc(C(C)C)cc1	none (no result: BB579 growth dn, Yeast lifespan up, INS promoter inh)
CC(NC(=O)C1CCCC1)C1CC2CCC1C2 (configuration not stated)	INS promoter inh 71
COc1ccccc1N1CCN(Cc2cc(Br)c(O)c3ncccc23)CC1	BB579 growth dn 97 (no result: INS promoter inh)
OC1CCN(c2cc(-c3ccccc3)nc3cc(-c4ccc(F)cc4)nn23)CC1	RAM network inh 9.6 (no result: BB579 growth dn, Yeast lifespan up, INS promoter inh)
CC1CCc2cc(F)cc3c(O)c(C(=O)NCC4CCCO4)c(=O)n1c23 (configuration not stated)	RAM network inh 11
CCN(CC)S(=O)(=O)c1ccc(N2CCOCC2)c(NC(=O)CC(C)(C)C)c1	none (no result: RAM network inh, BB579 growth dn, Yeast lifespan up, INS promoter inh)
O=C(Nc1ccc(OC(F)F)c(Cl)c1)C(c1ccccc1)c1ccccc1	RAM network inh 9.6 (no result: INS promoter inh)
CCN1CCN(CCc2nc3cc(NC(=O)COc4ccc(Cl)cc4)ccc3n2C)CC1	none (no result: RAM network inh, BB579 growth dn, Yeast lifespan up, INS promoter inh)
COc1ccc(C(=O)N/C(=C\c2cn(S(=O)(=O)N(C)C)c3ccccc23)C(=O)NC(C)C)cc1	RAM network inh 9.3 (no result: BB579 growth dn, Yeast lifespan up, INS promoter inh)
CCCn1nnc(NC(=O)c2cc(Br)ccc2OC)n1	INS promoter inh 84
NC(=O)c1nsc(C(=O)N(CCc2ccccc2)C(C(=O)NC2CCCC2)c2ccco2)c1N (configuration not stated)	RAM network inh 8.7
OCCC1CN(Cc2ccon2)CCN1CCc1ccccc1 (configuration not stated)	none (no result: BB579 growth dn, Insulin prom up, Yeast lifespan up, INS promoter inh)
CC(C)(CSc1nncn1N)NS(=O)(=O)c1ccc(Cl)cc1	INS promoter inh 77
Nc1nc2ncc(C(=O)c3cc(Cl)cc(Cl)c3O)cc2s1	none (no result: RAM network inh, BB579 growth dn, Yeast lifespan up, INS promoter inh)
COC(=O)c1cc(NC(=S)Nc2cc(Cl)cc(Cl)c2)cc(C(=O)OC)c1	Yeast lifespan up 27.1
CCOc1ccc(NC(=O)C23CC4CC(C2)CC(c2ccccc2)(C4)C3)cc1	RAM network inh 8.6 (no result: Insulin prom up)
Oc1c(CN2CCN(c3ccccn3)CC2)cc(Cl)c2cccnc12	BB579 growth dn 59
CCC(C)[C@H]1CN=C(N)N1CCc1cc(C(F)(F)F)cc(C(F)(F)F)c1 (some centres not stated)	none (no result: RAM network inh, BB579 growth dn, Yeast lifespan up, INS promoter inh)
CCOC(=O)c1nnc(-c2ccccc2)nc1NCc1ccc(Cl)cc1	RAM network inh 10 (no result: Insulin prom up)
CCCCOc1ccc(C(=O)Nn2c(-c3cccs3)nc3ccccc3c2=O)cc1	none
CCN(CC)C(=O)c1sc(NC(=O)C(Sc2ccccc2)c2ccccc2)c(C(=O)OC(C)C)c1C (configuration not stated)	RAM network inh 9.6
CCOC(=S)SCC(=O)N1CCc2cc(OC)c(OC)cc2C1C1C(=O)CC(C)(C)CC1=O (configuration not stated)	none
Nc1cc2c(cc1C(=O)c1ccc(Cl)cc1)OCCO2	INS promoter inh 76
CCOC(=O)CCSc1nc(-c2ccc3c(c2)OCO3)cc(C(F)(F)F)c1C#N	RAM network inh 10.8
O=C(COC(=O)CCC(NC(=O)OCc1ccccc1)C(=O)OCC(=O)Nc1ccccc1)Nc1ccccc1 (configuration not stated)	RAM network inh 10 (no result: INS promoter inh)
CSc1nc(NCc2ccco2)c2c3c(sc2n1)CN(C)CC3	none (no result: Insulin prom up)
COc1ccc(N(CC(=O)Nc2ccc(S(=O)(=O)N3CCOCC3)cc2)S(=O)(=O)c2ccccc2)cc1	none
COc1ccc(Nc2nc(S(=O)(=O)c3ccc(C)cc3)c(Cl)s2)cc1	none (no result: INS promoter inh)
COc1ccc(C(=O)NC(C(=O)NCC2CCCO2)C(C)C)cc1 (configuration not stated)	INS promoter inh 82 (no result: BB579 growth dn, Yeast lifespan up)
COc1ccccc1/C=C/C(=O)OCC(=O)Nc1ccc(Cl)cn1	none (no result: RAM network inh, BB579 growth dn, Yeast lifespan up, INS promoter inh)
O=S(=O)(NCCSCc1c(Cl)cccc1Cl)c1ccc2c(c1)OCCO2	RAM network inh 8.8
Cc1cc(C)n2nc(N)c(N=Nc3ccc(Cl)cc3)c2n1	RAM network inh 9.5
Brc1c(-c2ccccc2)nc2n1Cc1ccccc1-2	none (no result: RAM network inh, BB579 growth dn, Yeast lifespan up, INS promoter inh)
C=CCSc1ncc(C(=O)OCC)c(N)n1	INS promoter inh 100 (no result: BB579 growth dn, Yeast lifespan up)
Cc1nn2c3ccccc3nc2c2ccccc12	BB579 growth dn 79
CN(C)c1ccc(NS(=O)(=O)c2cc(Cl)ccc2Cl)cc1	none
CC1(C)Oc2ccc(C(=O)N3CCCCC3)cc2N(CC(=O)NCc2ccccc2)C1=O	none
CCOC(=O)c1nnn(CC(=O)NC(=O)Nc2cccc(CC)c2)c1C(=O)OCC	none (no result: BB579 growth dn, Yeast lifespan up, INS promoter inh)
COC(=O)CN1C(=S)N(c2ccc(OC)cc2)C(=O)/C1=C/c1ccc(OC)cc1	RAM network inh 11 (no result: BB579 growth dn, Yeast lifespan up)
CC(OC(=O)/C=C/c1ccco1)C(=O)Nc1cccc([N+](=O)[O-])c1 (configuration not stated)	RAM network inh 9.0 (no result: INS promoter inh)
CCSc1ncc(/C=N/Nc2ccc(Cl)cc2)n1C	BB579 growth dn 95
O=c1cc(/N=C/c2coc3c(ccc4ccccc43)c2=O)[nH]c(=S)[nH]1	RAM network inh 11, Insulin prom up inconclusive
CCOC(=O)CSc1nc2cc(OC)ccc2cc1C#N	INS promoter inh 93.8
O=C1C(C2=C(O)c3ccccc3C2=O)=Nc2ccccc21	Yeast lifespan up 44.6
